The source of these data is ChEMBL document CHEMBL2040816, “Design, synthesis, and structure-activity relationship studies of novel millepachine derivatives as potent antiproliferative agents” (Eur J Med Chem, 2012).

One data set concerns HT-29. The experiment in a line: Antiproliferative activity against human HT-29 cells after 24 hrs by MTT assay. The class given is functional, cell-based. The following applies: HT-29, 24 h. In a few lines:
(§1)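 MTT assay. 1 × 10⁴ cells per well were plated and incubated 24 h before dye was added (20 µL of 5 mg/mL MTT in PBS per well), then incubated until a purple precipitate formed. Precipitate dissolved in 150 µL DMSO after medium removal, then absorbance read.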
A general note: Tetrazolium dyes change colour on reduction, which living cells bring about.

Data set [1] deals with HepG2. The experiment in a line: Cell cycle arrest in human HepG2 cells assessed as accumulation at G2/M phase at 1.25 uM after 8 hrs by propidium iodide staining-based flow cytometric analysis (reference value: 17.72%). In kind it is functional. A general note: Flow cytometry measures light scatter and fluorescence of single cells or particles in a stream.
Another data set relates to K562. Briefly: Antiproliferative activity against human K562 cells after 24 hrs by MTT assay. In kind it is functional, cell-based. The following applies: K562, 24 h. In a few lines: as §1
For data set [2], the system named is HepG2. Briefly: Cell cycle arrest in human HepG2 cells assessed as accumulation at S phase at 1.25 uM after 8 hrs by propidium iodide staining-based flow cytometric analysis (reference value: 32.43%). In kind it is functional.
For data set [3], the system named is HepG2. Briefly: Inhibition of alpha-tubulin in human HepG2 cells assessed as decrease in microtubule formation at 1 uM after 24 hrs by DAPI staining-based immunofluorescence analysis. The class given is cell-based.
The subject of the next data set is SW-620. Briefly: Antiproliferative activity against human SW620 cells after 24 hrs by MTT assay. In kind it is functional, cell-based. The following applies: SW-620, 24 h. In a few lines:
as §1

The subject of data set [4] is HepG2. Briefly: Antiproliferative activity against human HepG2 cells after 24 hrs by MTT assay. The following applies: HepG2, 24 h. The class given is functional, cell-based. Put shortly: as §1
A further data set relates to HCT-116. The experiment in a line: Antiproliferative activity against human HCT116 cells after 24 hrs by MTT assay. In kind it is functional, cell-based. The following applies: HCT-116, 24 h. In a few lines:
as §1

Data set [5] relates to HepG2. Briefly: Cell cycle arrest in human HepG2 cells assessed as accumulation at G2/M phase at 2.5 uM after 8 hrs by propidium iodide staining-based flow cytometric analysis (reference value: 17.72%). In kind it is functional.
Data set [6] has as its system HepG2. The experiment in a line: Inhibition of alpha-tubulin in human HepG2 cells assessed as decrease in spindle formation at 1 uM after 24 hrs by DAPI staining-based immunofluorescence analysis. In kind it is cell-based.
The test system of data set [7] is HepG2. The experiment in a line: Cell cycle arrest in human HepG2 cells assessed as accumulation at S phase at 2.5 uM after 8 hrs by propidium iodide staining-based flow cytometric analysis (reference value: 32.43%). In kind it is functional.
Data set [8] concerns HepG2. The experiment in a line: Cell cycle arrest in human HepG2 cells assessed as accumulation at G1 phase at 2.5 uM after 8 hrs by propidium iodide staining-based flow cytometric analysis (reference value: 49.86%). The class given is functional.
Data set [9] deals with HepG2. Briefly: Cell cycle arrest in human HepG2 cells assessed as accumulation at G1 phase at 1.25 uM after 8 hrs by propidium iodide staining-based flow cytometric analysis (reference value: 49.86%). The class given is functional.
Data set [10] concerns HepG2. Briefly: Cell cycle arrest in human HepG2 cells assessed as accumulation at 5 uM after 8 hrs by propidium iodide staining-based flow cytometric analysis (reference value: 17.72%).
A further data set relates to Mus musculus. The experiment in a line: Toxicity in BALB/c mouse bearing human A549 cells assessed as decrease in body weight at 20 mg/kg, iv administered at intervals of 2 days for 18 days. On the set-up: dose 20 mg/kg, route intravenous. The settings on record: in vivo. The class given is organism-based. Put shortly: (§2)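 Nude mice received 1 × 10⁷ A549 cells in 0.1 mL DMEM subcutaneously in the right gluteal region. At 100 mm³ tumour volume, 24 mice were randomised into four groups (n = 6). Test groups got 20 mg/kg in 0.2 mL physiological saline by tail vein every 2 days for 18 days. Vehicle control got saline; cisplatin 5 mg/kg weekly served as positive control. Tumour growth and body weight tracked; two-sided Student's t test.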

Data set [11] has as its system HepG2. Briefly: Cell cycle arrest in human HepG2 cells assessed as accumulation at G2/M phase at 5 uM after 8 hrs by propidium iodide staining-based flow cytometric analysis (reference value: […]).
The test system of a further data set is A549. Briefly: Antitumor activity against human A549 cells xenografted in BALB/c mouse assessed as tumor growth inhibition at 20 mg/kg, iv administered at intervals of 2 days for 18 days relative to control. The class given is functional. The following applies: read-out: GI. Put shortly:
as §2
(A xenograft is tissue or cells of one species grown in another, often human tumour cells in immunodeficient mice.)

Data set [12] deals with HepG2. The experiment in a line: Cell cycle arrest in human HepG2 cells assessed as accumulation at G1 phase at 5 uM after 8 hrs by propidium iodide staining-based flow cytometric analysis (reference value: 49.86%). The class given is functional.
The test system of a further data set is SK-OV-3. Briefly: Antiproliferative activity against human SKOV3 cells after 24 hrs by MTT assay. The settings on record: SK-OV-3, 24 h. In kind it is functional, cell-based. In a few lines: as §1

Molecules are shown by their SMILES. Calls of active or inactive are those of the source. The rule behind the calls is not given here.

For `CCN(CC)c1ccc(/C=C/C(=O)c2ccc(OC)c3c2OC(C)(C)C=C3)cc1`, the IC50 (commonly the concentration that inhibits the measured activity by half) in the data set on HT-29 was 550 nM; in the data set on K562, 790 nM; in the data set with SW-620 it was 670 nM; in the data set on HepG2 [4] it was 590 nM; in the data set on HCT-116, 620 nM; in the data set on SK-OV-3, 610 nM. In addition, the Activity amounted to 42.55% with HepG2 [1]; 16.77% with HepG2 [2]; 78.35% with HepG2 [5]; 17.17% with HepG2 [7]; 4.49% in the data set with HepG2 [8]; 40.67% in the data set with HepG2 [9]. Also, the Activity is recorded as 9.99% in the data set on HepG2 [10], “Non-toxic” in the data set on Mus musculus, 90.01% in the data set with HepG2 [11] and 0% in the data set with HepG2 [12]. Further, the inhibition entry with HepG2 [3] and with HepG2 [6] was “Active” in each case. The inhibition in vivo at 20 mg/kg in the data set with A549 worked out at 84.1%.
On to `COc1ccc(/C=C/C(=O)c2ccc(OC)c3c2OC(C)(C)C=C3)cc1` [MILLEPACHINE], for which the IC50 in the data set on HT-29 worked out at 3290 nM; in the data set with K562, 4560 nM; with SW-620, 760 nM; in the data set with HepG2 [4] it was 1510 nM; in the data set on HCT-116, 4660 nM; in the data set with SK-OV-3, 2360 nM. In addition, the Activity in the data set on HepG2 [1] is 69.31%; in the data set on HepG2 [2] it was 20.35%; with HepG2 [5], 79.65%; in the data set with HepG2 [7], 17.71%; with HepG2 [8], 2.64%; in the data set with HepG2 [9] it was 10.34%. Besides, the Activity is listed as 91.65% in the data set with HepG2 [10], “Non-toxic” in the data set on Mus musculus, 7.68% with HepG2 [11] and 0.66% in the data set on HepG2 [12]. For the same molecule, the inhibition entry with HepG2 [3] and in the data set with HepG2 [6] was “Active” each time. Besides, the inhibition in vivo at 20 mg/kg in the data set on A549 turned out to be 69.4%.
